Data as given in ChEMBL document CHEMBL5108058 (J Med Chem, 2022).

Experiments:
[1] = Observed apparent volume of distribution in CD-1 mouse plasma at 100 mg/kg, po measured at 0.5 to 3 hrs; format: ADME, organism-based; details: in vivo, time 0.5-3 hrs
Method in brief: (§1)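 Male CD-1 mice, 4 weeks old, given 100 mg/kg by intragastric gavage in DOPS liposomal formulation (1 mM DOPS final). Tail-vein blood sampled at 0.5, 1 and 3 h; terminal heart blood, BALF and lungs at 5 h. EDTA plasma kept at −80 °C until analysis; parameters by non-compartmental analysis.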

[2] = Observed apparent volume of distribution in CD-1 mouse plasma at 25 mg/kg, INH using nebulizer measured at 0.25 to 24 hrs; format: ADME, organism-based; details: in vivo, inhaled_or_intranasal, time 0.25-24 hrs
Method in brief: (§2)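 Male outbred CD-1 mice, 4 weeks old. Compound in a DOPS liposomal formulation (1 mM DOPS final), 25 mg/kg by nebulizer inhalation. Mice euthanized at 0.25, 0.5, 1, 2, 4, 8 and 24 h for heart blood (EDTA plasma), bronchoalveolar lavage and lung homogenate. ELF levels derived from BALF by urea method; non-compartmental PK analysis.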

[3] = AUC (0 to t) in CD-1 mouse plasma at 25 mg/kg, INH using nebulizer measured at 0.25 to 24 hrs; format: ADME, organism-based; design: time lower 0.25 hrs, dose 25 mg/kg, time upper 24 hrs, route inh; details: in vivo, inhaled_or_intranasal; method in brief: as §2
[4] = AUC (0 to t) in CD-1 mouse BALF at 25 mg/kg, INH using nebulizer measured at 5 hrs; format: ADME, organism-based, Bronchoalveolar lavage; design: dose 25 mg/kg, time 5 hrs, route inh; details: in vivo, inhaled_or_intranasal
[5] = Cmax in CD-1 mouse BALF at 25 mg/kg, INH using nebulizer measured at 5 hrs; format: ADME, organism-based, Bronchoalveolar lavage; design: time 5 hrs, dose 25 mg/kg, route inh; details: in vivo, inhaled_or_intranasal
[6] = Cmax in CD-1 mouse plasma at 100 mg/kg, po measured at 0.5 to 3 hrs; format: ADME, organism-based; design: time 0.5-3 hrs, dose 100 mg/kg, route po; details: in vivo; method in brief: as §1
[7] = Cmax in CD-1 mouse lung at 25 mg/kg, INH using nebulizer measured at 0.25 to 24 hrs; format: ADME, organism-based; design: dose 25 mg/kg, time 0.25-24 hrs, route inh; details: inhaled or intranasal; method in brief: as §2
[8] = MRT in CD-1 mouse plasma at 100 mg/kg, po measured at 0.5 to 3 hrs; format: ADME, organism-based; details: in vivo, time 0.5-3 hrs; method in brief: as §1
SARS-CoV-2 [9] = test: Antiviral activity against SARS-CoV-2-alphaB.1.1.7 infected in human A549 cells expressing ACE2 and TMPRSS2 assessed as reduction in cytopathic effect pre-infected with virus on day 0 followed by compound addition on day 1 and measured after 4 days post infection by MTS assay; format: functional, organism-based; details: Severe acute respiratory syndrome coronavirus 2, alphaB.1.1.7, A549
[10] = Tmax in CD-1 mouse plasma at 100 mg/kg, po measured at 0.5 to 3 hrs; format: ADME, organism-based; details: in vivo, time 0.5-3 hrs; method in brief: as §1
SARS-CoV-2 [11] = test: Antiviral activity against SARS-CoV-2-BetaCoV/belgium/GHB-03021/2020 infected in human Huh-7 cells assessed as reduction in cytopathic effect pre-infected with virus on day 0 followed by compound addition on day 1 and measured after 4 days post infection by MTT assay; format: functional, organism-based; details: Severe acute respiratory syndrome coronavirus 2, BetaCoV/belgium/GHB-03021/2020, Huh-7
[12] = Oral bioavailability in CD-1 mouse at 100 mg/kg measured at 0.5 to 3 hrs; format: ADME, organism-based; details: in vivo, time 0.5-3 hrs; method in brief: as §1
[13] = Apparent oral clearance in CD-1 mouse plasma at 25 mg/kg, INH using nebulizer measured at 0.25 to 24 hrs; format: ADME, organism-based; details: time 0.25-24 hrs; method in brief: as §2
[14] = Half life in CD-1 mouse plasma at 100 mg/kg, po measured at 0.5 to 3 hrs; format: ADME, organism-based; details: in vivo, time 0.5-3 hrs; method in brief: as §1
[15] = Tmax in CD-1 mouse plasma at 25 mg/kg, INH using nebulizer measured at 0.25 to 24 hrs; format: ADME, organism-based; details: in vivo, inhaled_or_intranasal, time 0.25-24 hrs; method in brief: as §2
[16] = Cmax in CD-1 mouse plasma at 25 mg/kg, INH using nebulizer measured at 0.25 to 24 hrs; format: ADME, organism-based; design: dose 25 mg/kg, time 0.25-24 hrs, route inh; details: in vivo, inhaled_or_intranasal; method in brief: as §2
[17] = AUC (0 to t) in CD-1 mouse Epithelial lining fluid at 25 mg/kg, INH using nebulizer measured at 0.25 to 24 hrs; format: ADME, organism-based; design: time upper 24 hrs, dose 25 mg/kg, time lower 0.25 hrs, route inh; details: in vivo, inhaled_or_intranasal; method in brief: as §2
Vero C1008 = test: Cytotoxicity against African green monkey Vero E6 cells assessed as reduction in cell viability; format: toxicity, cell-based; details: chlorocebus sabaeus
Method in brief: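 VeroE6-eGFP cells maintained in DMEM with 10% FBS and G418. Compound toxicity measured without virus by standard MTS assay in parallel with the antiviral test. At least two independent dose–response curves.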

SARS-CoV-2 [18] = test: Antiviral activity against SARS-CoV-2-GHB-03021/2020 infected in African green monkey Vero E6 cells assessed as reduction in cytopathic effect pre-infected with virus on day 0 followed by compound addition on day 1 and measured after 4 days post infection in presence of CP-100356 by MTS assay; format: functional, organism-based; details: Severe acute respiratory syndrome coronavirus 2, GHB-03021/2020, Vero C1008
SARS-CoV-2 [19] = test: Antiviral activity against SARS-Cov2 […] infected in Calu-3 cells assessed as reduction in viral particle release measured after 24 hrs; format: functional, organism-based; details: Severe acute respiratory syndrome coronavirus 2, Calu-3, 24 h
[20] = Cmax in CD-1 mouse Epithelial lining fluid at 25 mg/kg, INH using nebulizer measured at 0.25 to 24 hrs; format: ADME, organism-based; design: time lower 0.25 hrs, dose 25 mg/kg, time upper 24 hrs, route inh; details: in vivo, inhaled_or_intranasal; method in brief: as §2
[21] = AUC (0 to t) in CD-1 mouse plasma at 100 mg/kg, po measured at 0.5 to 3 hrs; format: ADME, organism-based; design: time lower 0.5 hrs, dose 100 mg/kg, time upper 3 hrs, route po; details: in vivo; method in brief: as §1
SARS-CoV-2 [22] = test: Antiviral activity against SARS-Cov2 […] infected in Calu-3 cells assessed as viral plaque reduction; format: functional, organism-based; details: Severe acute respiratory syndrome coronavirus 2, Calu-3

SMILES: CC(C)(C)OC(=O)Nc1cccn([C@@H](CC2CC2)C(=O)N[C@@H](C[C@@H]2CCNC2=O)C(=O)C(=O)NCc2ccccc2)c1=O
- Vz/F [1]: 131.34 L/kg
- Vz/F [2]: 141.07 L/kg
- AUCt [3]: 2896.63 ng·h/mL
- AUCt [4]: 5162.2 ng·h/mL
- Cmax [5]: 2330.33 ng/mL
- Cmax [6]: 357 ng/mL
- Cmax [7]: 262000 ng/g
- MRT [8]: 2.57 h
- EC50 (SARS-CoV-2 [9]): 840 nM
- Tmax [10]: 2.5 h
- EC50 (SARS-CoV-2 [11]): 3.4 µM
- bioavailability [12]: 17%
- CL/F [13]: 83.9 mL/min/kg
- t1/2 [14]: 1.3 h
- Tmax [15]: 19.8 min
- Cmax [16]: 236.47 ng/mL
- AUCt [17]: 1042.34 µg·h/mL
- CC50 (Vero C1008): > 100 µM
- EC50 (SARS-CoV-2 [18]): 1300 nM
- EC50 (SARS-CoV-2 [19]): 2400 nM
- Cmax [20]: 433.52 µg/mL
- AUCt [21]: 1061.49 ng·h/mL

SMILES: CC(C)(C)OC(=O)Nc1cccn(C(CC2CC2)C(=O)N[C@@H](C[C@@H]2CCNC2=O)C(=O)C(=O)NCc2ccccc2)c1=O (mixture of isomers)
- EC50 (SARS-CoV-2 [22]): 4 µM
